In one experiment the target is Carbonic anhydrase 9 (Homo sapiens, UniProt Q16790). Kind of experiment: Inhibition of human carbonic anhydrase 9 incubated for 15 mins prior to testing by stopped flow CO2 hydration assay. The gist of the method:
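Recombinant hCA isoform; stopped-flow CO2 hydration monitored by phenol red (0.2 mM) absorbance at 557 nm, 10−20 mM Hepes pH 7.5 or Tris pH 8.3, 20 mM Na2SO4 or NaClO4 for ionic strength; initial rates over 10−100 s, CO2 1.7 to 17 mM; inhibitor dilutions in water down to 0.01 nM, preincubated with enzyme 15 min at room temperature; uncatalyzed rate subtracted; Ki by nonlinear least squares, mean of at least three determinations.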

A further experiment concerns the target Carbonic anhydrase 12 (Homo sapiens, UniProt O43570). Kind of experiment: Inhibition of human carbonic anhydrase 12 incubated for 15 mins prior to testing by stopped flow CO2 hydration assay.

pKi: −log10 of the molar value.

Chain of Carbonic anhydrase 12 (O43570 whole entry): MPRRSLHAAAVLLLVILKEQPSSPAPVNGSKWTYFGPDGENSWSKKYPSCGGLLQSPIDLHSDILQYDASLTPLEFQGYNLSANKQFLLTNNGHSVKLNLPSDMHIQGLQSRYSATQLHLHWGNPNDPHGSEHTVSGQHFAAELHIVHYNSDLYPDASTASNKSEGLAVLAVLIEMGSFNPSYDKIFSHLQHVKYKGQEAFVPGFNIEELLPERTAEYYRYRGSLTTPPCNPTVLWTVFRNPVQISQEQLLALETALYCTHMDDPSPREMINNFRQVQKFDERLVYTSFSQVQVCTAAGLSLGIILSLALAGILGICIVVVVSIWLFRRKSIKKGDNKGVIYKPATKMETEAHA

`COc1ccc2c(c1)CCN(C(=O)c1ccc(S(N)(=O)=O)cc1)C2c1ccccc1` (single isomer, unassigned; enantiomer 1) had a pKi at Carbonic anhydrase 9 of 7.60.

`COc1ccc2c(c1)CCN(C(=O)c1ccc(S(N)(=O)=O)cc1)C2c1ccccc1` (racemic): at Carbonic anhydrase 9, the pKi is 7.41.

At Carbonic anhydrase 9, `NS(=O)(=O)c1ccc(C(=O)N2CCc3cc(O)ccc3C2c2ccccc2)cc1` (single isomer, unassigned; enantiomer 2) had a pKi of 7.40.

At Carbonic anhydrase 9, `COc1cc2c(cc1OC)C(c1ccccc1)N(C(=O)c1ccc(S(N)(=O)=O)cc1)CC2` (single isomer, unassigned; enantiomer 2) gave a negative logarithm of the Ki (pKi) of 8.32. This pKi is 0.92 log units higher than that of the compound before.

Take `COc1cc2c(cc1OC)C(c1ccc(F)cc1)N(C(=O)c1ccc(S(N)(=O)=O)cc1)CC2` (racemic): on Carbonic anhydrase 9, the pKi is 8.04. Compared with the last compound, the pKi is 0.28 log units lower.

Consider `COc1cc2c(cc1OC)C(c1ccccc1)N(C(=O)c1ccc(S(N)(=O)=O)cc1)CC2` (single isomer, unassigned; enantiomer 1), for which the pKi at Carbonic anhydrase 9 was 8.30.

Consider `NS(=O)(=O)c1ccc(C(=O)N2CCc3cc(O)ccc3C2c2ccccc2)cc1` (single isomer, unassigned; Enantiomer-1), for which, at Carbonic anhydrase 9, the pKi was 7.14. Against the preceding compound, the pKi is 1.16 log units lower.

`NS(=O)(=O)c1ccc(C(=O)N2CCc3cc(O)c(O)cc3[C@H]2c2ccccc2)cc1` gave a negative-log Ki (pKi) on Carbonic anhydrase 9 of 7.49. Against the preceding compound, the pKi is 0.35 log units higher.

For the compound `NS(=O)(=O)c1ccc(C(=O)N2CCc3cc(O)c(O)cc3C2c2ccc(Cl)cc2)cc1` (racemic), the negative logarithm of the Ki (pKi) at Carbonic anhydrase 12 was 8.12; at Carbonic anhydrase 9, 8.05.

For the compound `NS(=O)(=O)c1ccc(C(=O)N2CCc3cc(O)c(O)cc3[C@@H]2c2ccccc2)cc1`, on Carbonic anhydrase 9, the pKi is 7.41.

For the compound `NS(=O)(=O)c1ccc(C(=O)N2CCc3cc(O)c(O)cc3C2c2ccc(Br)cc2)cc1` (racemic), on Carbonic anhydrase 9, the pKi is 7.09.

At Carbonic anhydrase 9, `NS(=O)(=O)c1ccc(C(=O)N2CCc3cc(O)ccc3C2c2ccccc2)cc1` (racemic) showed a pKi of 7.30.

As to `COc1ccc2c(c1)CCN(C(=O)c1ccc(S(N)(=O)=O)cc1)C2c1ccccc1` (single isomer, unassigned; enantiomer 2), on Carbonic anhydrase 9, the pKi was 7.23.

As to `NS(=O)(=O)c1ccc(C(=O)N2CCc3cc(O)c(O)cc3C2c2ccc(F)cc2)cc1` (racemic), the pKi on Carbonic anhydrase 9 is 8.09. Compared with the last compound, the pKi is 0.86 log units higher.

Compound `COc1cc2c(cc1OC)C(c1ccccc1)N(C(=O)c1ccc(S(N)(=O)=O)cc1)CC2` (racemic) gave a negative logarithm of the Ki (pKi) on Carbonic anhydrase 9 of 8.31. Against the preceding compound, the pKi is 0.22 log units higher.

`NS(=O)(=O)c1ccc(C(=O)N2CCc3cc(O)c(O)cc3C2c2ccccc2)cc1` (racemic) showed a pKi on Carbonic anhydrase 9 of 7.43.

With `COc1cc2c(cc1OC)C(c1ccc(Cl)cc1)N(C(=O)c1ccc(S(N)(=O)=O)cc1)CC2` (racemic), the pKi on Carbonic anhydrase 9 is 7.04.

At Carbonic anhydrase 9, `CCCOc1ccc2c(c1)CCN(C(=O)c1ccc(S(N)(=O)=O)cc1)C2c1ccccc1` (racemic) had a pKi of 7.35.

Consider `COc1cc2c(cc1OC)C(c1ccc(Br)cc1)N(C(=O)c1ccc(S(N)(=O)=O)cc1)CC2` (racemic), for which the pKi on Carbonic anhydrase 9 is 7.04. This pKi is 0.31 log units lower than that of the compound before.

The values above are taken from ChEMBL document CHEMBL4014313, “Probing Molecular Interactions between Human Carbonic Anhydrases (hCAs) and a Novel Class of Benzenesulfonamides” (J Med Chem, 2017).
